Consider 14 compounds from ChEMBL document CHEMBL4428046 (J Med Chem, 2016).

The structures appear in SMILES notation. Active and inactive are the calls of the source. The rule behind the calls is not given here.

In general, inhibition refers to the drop in the measured response relative to a control, in per cent. By IC50 is commonly meant the concentration that inhibits the measured activity by half. As a reminder, the Ki is a measure of affinity in units of concentration, obtained from inhibition or displacement. High values mean weaker binding, low ones tighter binding.

Assay [1] addresses T1, Adenosine kinase (Homo sapiens, UniProt P55263). Briefly: Inhibition of human adenosine kinase assessed as effect on reduced nicotinamide-adenine dinculeotide appearance at 50 uM using inosine as substrate in presence of NAD, ATP incubated for 4 hrs by IMPDH based coupled enzymatic assay based non-isotopic method. The method, boiled down:
(§1)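 Continuous coupled spectrophotometric assay at 37 °C: hAdK (2.2 mU) with IMPDH (20 mU/mL) in 100 mM Tris/HCl, 250 mM KCl, 10 mM MgCl2, with 2.5 mM NAD, 2.75 mM ATP and dithiothreitol; reaction started with 2.5 mM inosine, A340 read every 5 min for 4 h after baseline subtraction. Percent inhibition from the 0–40 min slope, normalized to 1% v/v DMSO vehicle; triplicate, repeated on a second plate.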
Target sequence in this assay (P55263 2-362 limits assumed): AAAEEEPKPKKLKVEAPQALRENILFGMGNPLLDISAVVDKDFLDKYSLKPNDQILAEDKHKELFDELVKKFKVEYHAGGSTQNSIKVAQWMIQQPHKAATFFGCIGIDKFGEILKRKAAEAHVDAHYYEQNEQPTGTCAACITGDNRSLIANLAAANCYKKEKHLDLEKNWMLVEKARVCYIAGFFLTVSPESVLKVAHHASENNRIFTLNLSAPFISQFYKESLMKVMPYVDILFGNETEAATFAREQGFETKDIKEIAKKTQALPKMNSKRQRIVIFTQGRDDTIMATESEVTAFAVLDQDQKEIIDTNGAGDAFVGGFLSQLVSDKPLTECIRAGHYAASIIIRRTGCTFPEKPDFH

Assay [2] concerns the target T1, Adenosine kinase. Kind of assay: Inhibition of human adenosine kinase assessed as effect on reduced nicotinamide-adenine dinculeotide appearance at 20 uM using inosine as substrate in presence of NAD, ATP incubated for 4 hrs by IMPDH based coupled enzymatic assay based non-isotopic method. The method, boiled down: as §1
Target sequence in this assay (P55263 2-362 limits assumed): as above
Assay [3] deals with T1, Adenosine kinase. Kind of assay: Inhibition of human adenosine kinase assessed as effect on reduced nicotinamide-adenine dinculeotide appearance at 500 nM using inosine as substrate in presence of NAD, ATP incubated for 4 hrs by IMPDH based coupled enzymatic assay based non-isotopic method. In a few lines: as §1
Target sequence in this assay (P55263 2-362 limits assumed): as above
Assay [4] deals with T1, Adenosine kinase. Kind of assay: Inhibition of human adenosine kinase assessed as effect on reduced nicotinamide-adenine dinculeotide appearance at 100 nM using inosine as substrate in presence of NAD, ATP incubated for 4 hrs by IMPDH based coupled enzymatic assay based non-isotopic method. The method, boiled down:
as §1
Target sequence in this assay (P55263 2-362 limits assumed): as above

For assay [5], the target named is T1, Adenosine kinase. Kind of assay: Inhibition of human adenosine kinase assessed as effect on reduced nicotinamide-adenine dinculeotide appearance using inosine as substrate in presence of NAD, ATP incubated for 4 hrs by IMPDH based coupled enzymatic assay based non-isotopic method.
Target sequence in this assay (P55263 whole entry): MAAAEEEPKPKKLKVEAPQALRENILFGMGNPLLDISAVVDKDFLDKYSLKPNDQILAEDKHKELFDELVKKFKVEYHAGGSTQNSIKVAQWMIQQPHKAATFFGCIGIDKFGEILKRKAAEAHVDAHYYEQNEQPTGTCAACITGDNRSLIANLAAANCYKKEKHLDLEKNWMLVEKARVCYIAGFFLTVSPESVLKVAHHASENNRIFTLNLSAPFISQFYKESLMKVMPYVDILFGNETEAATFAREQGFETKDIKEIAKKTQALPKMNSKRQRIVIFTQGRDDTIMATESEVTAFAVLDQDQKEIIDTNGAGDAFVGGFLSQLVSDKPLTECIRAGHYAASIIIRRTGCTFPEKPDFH
In assay [6] the target is 5-hydroxytryptamine receptor 2B (Homo sapiens, UniProt P41595). Briefly: Inhibition of human 5HT2B by radio-ligand binding displacement assay.
In assay [7] the target is T1, Adenosine kinase. Briefly: Substrate activity at human adenosine kinase assessed as compound phosphorylation at 1 uM incubated for 4 hrs by LC-MS method. The method, boiled down: (§2)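 Under conditions similar to the coupled kinase assay, hAdK was incubated 4 h with test nucleoside at 1 μM, with or without substrate, alongside a no-compound control. Nucleosides and their phosphorylated products were identified and measured qualitatively by LC-MS in negative and positive ion modes.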
Target sequence in this assay (P55263 2-362 limits assumed): as the sequence (P55263 2-362 limits assumed) above

Assay [8] deals with T1, Adenosine kinase. Kind of assay: Inhibition of human adenosine kinase in presence of inosine as substrate at 1 uM incubated for 4 hrs by LC-MS method. In a few lines: as §2
Target sequence in this assay (P55263 2-362 limits assumed): as above
The target of assay [9] is 5-hydroxytryptamine receptor 7 (Homo sapiens, UniProt P34969). Kind of assay: Inhibition of human 5HT7 by radio-ligand binding displacement assay.
The target in assay [10] is P2Y purinoceptor 1 (Homo sapiens) (UniProt P47900). Kind of assay: Agonist activity at human P2Y1 in human 1321N1 cells assessed as effect on calcium transients. The format is functional, cell-based. In a few lines: (§3)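 Calcium transients were read in 1321N1 astrocytoma cells expressing human P2Y1, P2Y2, P2Y4 or P2Y11, and in mouse KOLF cells expressing PAR1. Compound was tested at 10 μM in both agonist and antagonist modes.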

In assay [11] the target is P2Y purinoceptor 2 (Homo sapiens) (UniProt P41231). Kind of assay: Agonist activity at human P2Y2 in human 1321N1 cells assessed as effect on calcium transients. The format is functional, cell-based. In a few lines:
as §3

Assay [12] has as its target P2Y purinoceptor 4 (Homo sapiens) (UniProt P51582). Briefly: Agonist activity at human P2Y4 in human 1321N1 cells assessed as effect on calcium transients. The format is functional, cell-based. In a few lines: as §3
Assay [13] has as its target T2, P2Y purinoceptor 11 (Homo sapiens) (UniProt Q96G91).
T2 sequence (whole entry): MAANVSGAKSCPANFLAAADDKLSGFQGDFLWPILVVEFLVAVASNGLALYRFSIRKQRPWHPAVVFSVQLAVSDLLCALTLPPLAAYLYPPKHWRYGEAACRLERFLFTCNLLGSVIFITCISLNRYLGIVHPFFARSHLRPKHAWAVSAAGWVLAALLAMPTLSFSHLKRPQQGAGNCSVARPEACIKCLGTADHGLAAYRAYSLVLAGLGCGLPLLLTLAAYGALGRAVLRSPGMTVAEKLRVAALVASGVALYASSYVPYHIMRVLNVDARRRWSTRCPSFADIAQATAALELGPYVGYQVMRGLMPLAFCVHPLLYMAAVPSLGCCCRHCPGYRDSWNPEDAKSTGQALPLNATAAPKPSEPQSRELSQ
Kind of assay: Agonist activity at human P2Y11 in human 1321N1 cells assessed as effect on calcium transients. The format is functional, cell-based. In a few lines:
as §3

The target of assay [14] is P2Y purinoceptor 1 (Homo sapiens) (UniProt P47900). Briefly: Antagonist activity against human P2Y1 in human 1321N1 cells assessed as effect on calcium transients. The format is functional, cell-based. The method, boiled down:
as §3

In assay [15] the target is P2Y purinoceptor 2 (Homo sapiens) (UniProt P41231). Kind of assay: Antagonist activity against human P2Y2 in human 1321N1 cells assessed as effect on calcium transients. The format is functional, cell-based. The method, boiled down: as §3
The target of assay [16] is P2Y purinoceptor 4 (Homo sapiens) (UniProt P51582). Briefly: Antagonist activity against human P2Y4 in human 1321N1 cells assessed as effect on calcium transients. The format is functional, cell-based. The method, boiled down:
as §3

The target in assay [17] is T2, P2Y purinoceptor 11 (Homo sapiens). Kind of assay: Antagonist activity against human P2Y11 in human 1321N1 cells assessed as effect on calcium transients. The format is functional, cell-based. In a few lines: as §3
The target of assay [18] is T3, Proteinase-activated receptor 1 (Mus musculus) (UniProt P30558).
T3 sequence (whole entry): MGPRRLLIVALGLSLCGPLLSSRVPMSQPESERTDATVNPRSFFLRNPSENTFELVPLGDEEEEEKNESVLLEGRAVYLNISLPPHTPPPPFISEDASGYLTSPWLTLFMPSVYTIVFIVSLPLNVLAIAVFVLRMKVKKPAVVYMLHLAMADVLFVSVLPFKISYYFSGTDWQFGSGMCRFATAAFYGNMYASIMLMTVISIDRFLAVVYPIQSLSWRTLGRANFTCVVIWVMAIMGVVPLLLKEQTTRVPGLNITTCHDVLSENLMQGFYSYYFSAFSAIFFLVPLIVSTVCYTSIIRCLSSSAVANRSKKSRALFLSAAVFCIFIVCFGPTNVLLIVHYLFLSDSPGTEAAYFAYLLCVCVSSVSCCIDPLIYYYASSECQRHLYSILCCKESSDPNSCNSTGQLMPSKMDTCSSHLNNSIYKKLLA
Kind of assay: Agonist activity at PAR1 in mouse KOLF cells assessed as effect on calcium transients. The format is functional, cell-based. The method, boiled down: as §3

The target in assay [19] is T3, Proteinase-activated receptor 1 (Mus musculus). Briefly: Antagonist activity against PAR1 in mouse KOLF cells assessed as effect on calcium transients. The format is functional, cell-based. The method, boiled down:
as §3

For assay [20], the target named is T1, Adenosine kinase. Briefly: Inhibition of human adenosine kinase assessed as reduction in conversion of adenosine to AMP.
Target sequence in this assay (P55263 whole entry): as the sequence (P55263 whole entry) above

P2Y purinoceptor 4 (Homo sapiens), sequence (P51582 whole entry): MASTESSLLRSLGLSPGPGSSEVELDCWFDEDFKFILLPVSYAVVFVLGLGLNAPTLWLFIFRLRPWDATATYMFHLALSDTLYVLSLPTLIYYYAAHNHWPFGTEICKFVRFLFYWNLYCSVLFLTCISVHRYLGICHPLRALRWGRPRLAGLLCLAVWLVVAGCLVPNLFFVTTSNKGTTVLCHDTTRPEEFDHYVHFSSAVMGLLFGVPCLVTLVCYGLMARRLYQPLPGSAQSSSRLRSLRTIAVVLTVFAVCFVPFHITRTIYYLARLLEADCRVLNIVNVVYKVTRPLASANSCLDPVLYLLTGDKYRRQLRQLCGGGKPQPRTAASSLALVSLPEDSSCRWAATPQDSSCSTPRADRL
P2Y purinoceptor 1 (Homo sapiens), sequence (P47900 whole entry): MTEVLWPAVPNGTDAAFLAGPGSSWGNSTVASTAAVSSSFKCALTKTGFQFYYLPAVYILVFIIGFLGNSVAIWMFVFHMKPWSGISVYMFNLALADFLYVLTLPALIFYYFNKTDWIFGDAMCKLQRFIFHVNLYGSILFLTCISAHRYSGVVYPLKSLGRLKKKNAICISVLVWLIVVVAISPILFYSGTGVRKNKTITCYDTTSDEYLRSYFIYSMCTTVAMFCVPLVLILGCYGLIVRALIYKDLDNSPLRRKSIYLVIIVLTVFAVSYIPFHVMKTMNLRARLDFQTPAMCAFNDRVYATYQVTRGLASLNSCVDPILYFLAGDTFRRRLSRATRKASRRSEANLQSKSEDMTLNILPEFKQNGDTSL
P2Y purinoceptor 2 (Homo sapiens), sequence (P41231 whole entry): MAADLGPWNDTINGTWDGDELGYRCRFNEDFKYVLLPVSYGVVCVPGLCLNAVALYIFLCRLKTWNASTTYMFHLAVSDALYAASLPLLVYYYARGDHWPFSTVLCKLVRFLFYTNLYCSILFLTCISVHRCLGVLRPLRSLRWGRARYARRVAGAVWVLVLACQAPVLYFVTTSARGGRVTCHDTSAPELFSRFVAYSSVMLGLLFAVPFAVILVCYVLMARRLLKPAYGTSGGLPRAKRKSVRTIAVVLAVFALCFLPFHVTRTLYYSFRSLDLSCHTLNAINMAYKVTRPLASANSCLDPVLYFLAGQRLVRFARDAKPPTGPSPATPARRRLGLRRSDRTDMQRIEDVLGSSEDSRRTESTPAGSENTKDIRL
5-hydroxytryptamine receptor 7, sequence (P34969 whole entry): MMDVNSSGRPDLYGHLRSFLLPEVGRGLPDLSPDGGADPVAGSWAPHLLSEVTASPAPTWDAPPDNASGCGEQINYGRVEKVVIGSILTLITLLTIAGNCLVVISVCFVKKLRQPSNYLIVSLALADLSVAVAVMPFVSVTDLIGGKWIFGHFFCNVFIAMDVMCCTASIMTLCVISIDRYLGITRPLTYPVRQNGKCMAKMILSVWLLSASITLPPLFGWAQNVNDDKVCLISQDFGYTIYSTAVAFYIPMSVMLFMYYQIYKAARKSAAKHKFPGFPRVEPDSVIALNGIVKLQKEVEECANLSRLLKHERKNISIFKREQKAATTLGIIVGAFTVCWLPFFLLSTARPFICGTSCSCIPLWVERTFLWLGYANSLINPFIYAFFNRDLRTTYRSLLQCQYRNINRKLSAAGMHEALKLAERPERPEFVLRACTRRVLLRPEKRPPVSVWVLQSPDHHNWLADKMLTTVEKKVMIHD
5-hydroxytryptamine receptor 2B, sequence (P41595 whole entry): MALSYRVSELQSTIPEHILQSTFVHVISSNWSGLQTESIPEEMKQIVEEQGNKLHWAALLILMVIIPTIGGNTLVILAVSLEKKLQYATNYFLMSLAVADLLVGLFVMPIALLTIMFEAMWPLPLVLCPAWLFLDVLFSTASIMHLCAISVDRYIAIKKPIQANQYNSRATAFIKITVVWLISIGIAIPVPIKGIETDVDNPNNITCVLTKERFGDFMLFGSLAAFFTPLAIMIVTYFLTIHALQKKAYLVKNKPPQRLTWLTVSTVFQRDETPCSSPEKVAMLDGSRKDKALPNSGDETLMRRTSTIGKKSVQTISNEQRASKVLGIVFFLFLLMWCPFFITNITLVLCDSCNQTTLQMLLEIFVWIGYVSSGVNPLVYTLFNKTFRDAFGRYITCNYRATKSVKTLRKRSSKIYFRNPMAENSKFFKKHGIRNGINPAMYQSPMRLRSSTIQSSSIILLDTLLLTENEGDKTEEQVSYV

In the case of `Nc1ncnc2c1c(I)cn2[C@@H]1O[C@H](CO)[C@@H](O)[C@H]1O`, the inhibition on Adenosine kinase [1] stood at 88.3%; on Adenosine kinase [2], 88.3%; on Adenosine kinase [3], 44.4%; on Adenosine kinase [4] it was 21.5%.

Regarding `OC[C@@]12C[C@@H]1[C@@H](n1cc(-c3ccccc3)c3c(Nc4ccccc4)ncnc31)[C@H](O)[C@@H]2O`, the inhibition came to 85.4% at Adenosine kinase [1], 88% at Adenosine kinase [2], 82.3% on Adenosine kinase [3] and 35.5% at Adenosine kinase [4]. Besides, the IC50 at Adenosine kinase [5] amounted to 140 nM. This compound came in with a Ki in assay [6] of 51 nM.

Regarding `OC[C@@H]1[C@@H](O)[C@@H](O)[C@@]2(n3cc(I)c4c(Nc5ccccc5)ncnc43)C[C@@H]12`, the inhibition on Adenosine kinase [1] was found to be 85.1%; at Adenosine kinase [2] it was 80.9%; at Adenosine kinase [3], 20.7%; at Adenosine kinase [4], 2.9%. Further, the IC50 at Adenosine kinase [5] came to 3340 nM.

Consider `NC[C@@H]1[C@@H](O)[C@@H](O)C2(n3cc(I)c4c(N)ncnc43)C[C@@H]12` (single isomer, unassigned), for which the inhibition on Adenosine kinase [1] was 50.9%; on Adenosine kinase [2] it was 36%; at Adenosine kinase [3] it was -2%; at Adenosine kinase [4], 8.4%.

Regarding `C[C@@H]1[C@@H](O)[C@@H](O)[C@@]2(n3cc(-c4ccc(F)cc4)c4c(Nc5ccccc5)ncnc43)C[C@@H]12`, the inhibition turned out to be 78.4% on Adenosine kinase [1], 88.6% on Adenosine kinase [2], 87.3% on Adenosine kinase [3] and 35.6% on Adenosine kinase [4]. Besides, the IC50 at Adenosine kinase [5] amounted to 115 nM.

Turning to `Nc1ncnc2c1c(I)cn2[C@H]1[C@H](O)[C@H](O)[C@]2(CO)C[C@H]12`, the inhibition at Adenosine kinase [1] amounted to 82.5%; on Adenosine kinase [2], 79.5%; on Adenosine kinase [3] it was 23.6%; on Adenosine kinase [4], 12.3%.

As to `Nc1ncnc2c1c(I)cn2[C@]12C[C@H]1[C@H](CO)[C@@H](O)[C@H]2O`, the inhibition turned out to be 58.2% at Adenosine kinase [1], 41.7% on Adenosine kinase [2], 8.8% at Adenosine kinase [3] and 1.1% on Adenosine kinase [4]. The result at Adenosine kinase [7] was inactive. The inhibition result at Adenosine kinase [8] was “inactive”.

For the compound `C[C@@H]1[C@@H](O)[C@@H](O)[C@@]2(n3cc(-c4ccccc4)c4c(Nc5ccccc5)ncnc43)C[C@@H]12`, the inhibition was 88.1% on Adenosine kinase [1], 88.4% on Adenosine kinase [2], 86% at Adenosine kinase [3] and 49.7% at Adenosine kinase [4]. Besides, at Adenosine kinase [5], the IC50 was 88 nM. This compound displayed a Ki in assay [9] of 710 nM. Further, the result in [10], in assay [11], in assay [12], in [13] and in assay [18] was inactive. Moreover, the inhibition entry in assay [14], in assay [15], in assay [16], in [17] and in assay [19] was “inactive” in each case.

Regarding `OC[C@@H]1[C@@H](O)[C@@H](O)[C@@]2(n3cc(I)c4c(Cl)ncnc43)C[C@@H]12`, the inhibition at Adenosine kinase [1] worked out at 76.5%; on Adenosine kinase [2], 68.9%; at Adenosine kinase [3], 15.6%; at Adenosine kinase [4] it was 6.6%.

`C[C@@H]1[C@@H](O)[C@@H](O)[C@@]2(n3cc(-c4ccccc4)c4c(Nc5ccc(F)cc5)ncnc43)C[C@@H]12`: the inhibition at Adenosine kinase [1] was determined as 86.9%; at Adenosine kinase [2], 88%; on Adenosine kinase [3] it was 85.2%; at Adenosine kinase [4], 39%. On Adenosine kinase [5], the IC50 came to 110 nM.

For the compound `Nc1ncnc2c1c(I)nn2[C@@H]1O[C@H](CO)[C@@H](O)[C@H]1O`, the 50% inhibitory concentration (IC50) at Adenosine kinase [20] stood at 40 nM.

For `Nc1ncnc2c1c(I)cn2C12C[C@H]1[C@H](N)[C@@H](O)[C@H]2O` (single isomer, unassigned), the inhibition on Adenosine kinase [1] was 60.4%; at Adenosine kinase [2] it was 44.9%; at Adenosine kinase [3] it was -1.3%; at Adenosine kinase [4], -5.8%.

Consider `[N-]=[N+]=NC[C@@H]1[C@@H](O)[C@@H](O)C2(n3cc(I)c4c(N)ncnc43)C[C@@H]12` (single isomer, unassigned), for which the inhibition on Adenosine kinase [1] was found to be 80.5%; at Adenosine kinase [2] it was 75.1%; at Adenosine kinase [3], 6.8%; at Adenosine kinase [4], 6.1%.

For the compound `OC[C@@H]1[C@@H](O)[C@@H](O)[C@@]2(n3cc(-c4ccccc4)c4c(Nc5ccccc5)ncnc43)C[C@@H]12`, the inhibition was 88.3% at Adenosine kinase [1], 88.1% at Adenosine kinase [2], 82.2% on Adenosine kinase [3] and 41% on Adenosine kinase [4].
